# Measurements as given in ChEMBL document CHEMBL4834419 (J Med Chem, 2021).
# Activity calls are given as the source filed them. No cut-off for these calls is given here.
# Target: T1, Retinoic acid receptor RXR-alpha (Homo sapiens, UniProt P19793)
# T1 sequence (P19793 whole entry): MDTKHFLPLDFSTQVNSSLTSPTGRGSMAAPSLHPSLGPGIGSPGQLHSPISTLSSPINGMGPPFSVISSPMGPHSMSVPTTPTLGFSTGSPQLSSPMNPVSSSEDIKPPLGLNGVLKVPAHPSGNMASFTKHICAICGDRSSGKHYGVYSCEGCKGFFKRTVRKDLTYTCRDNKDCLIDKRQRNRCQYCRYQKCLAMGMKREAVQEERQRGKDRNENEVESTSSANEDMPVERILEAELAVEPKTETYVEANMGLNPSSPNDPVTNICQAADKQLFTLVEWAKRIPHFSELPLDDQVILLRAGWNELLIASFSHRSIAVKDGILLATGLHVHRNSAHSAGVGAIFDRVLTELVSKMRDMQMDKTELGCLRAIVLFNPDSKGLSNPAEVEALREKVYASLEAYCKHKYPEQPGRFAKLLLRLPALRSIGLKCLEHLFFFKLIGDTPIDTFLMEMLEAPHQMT
# Assay: Agonist activity at human RXRalpha transfected in human HEK293T cells co-expressing pFR/pRL-Luc incubated for 14 to 16 hrs by hybrid reporter gene assay
# Format: cell-based
# Settings: not given
row,SMILES,EC50
1,O=C(O)CCCc1cc(-c2cc(Cl)cc(Cl)c2)n(-c2ccc(Cl)cc2)n1,1.3 µM
2,Cc1ccccc1-c1nc(CCC(=O)O)oc1-c1ccccc1,6.5 µM
3,Cn1ccc(-n2nc(CCC(=O)O)cc2-c2cc(Cl)cc(Cl)c2)n1,> 30 µM
4,Cc1cc(C)cc(-c2oc(CCC(=O)O)nc2-c2ccccc2)c1,0.3 µM
5,O=C(O)CCCc1nc(-c2ccccc2)c(-c2ccccc2)o1,7.9 µM
6,O=C(O)CCc1nc(-c2ccccc2)c(-c2cccc(C(F)(F)F)c2)o1,0.07 µM
7,O=C(O)c1nc(-c2ccccc2)c(-c2ccccc2)o1,> 50 µM
8,O=C(O)CCc1cc(-c2cc(Cl)cc(Cl)c2)n(-c2ccc(F)cc2)n1,0.43 µM
9,O=C(O)CCc1nc(-c2ccccc2)c(-c2ccccc2Cl)o1,17 µM
10,O=C(O)CCc1nc(-c2ccccc2)c(-c2cc(Cl)ccc2Cl)o1,5.8 µM
11,Cc1ccccc1-c1oc(CCC(=O)O)nc1-c1ccccc1,16.9 µM
12,Cc1ccc(-c2oc(CCC(=O)O)nc2-c2ccccc2)cc1,1 µM
13,N#Cc1ccc(-n2nc(CCC(=O)O)cc2-c2cc(Cl)cc(Cl)c2)cc1,7.7 µM
14,O=C(O)CCc1nc(-c2ccccc2)c(-c2cc(Cl)cc(Cl)c2)o1,0.06 µM
15,O=C(O)CCc1cc(-c2cc(Cl)cc(Cl)c2)n(-c2cccc(Cl)c2)n1,3.1 µM
16,O=C(O)CCc1nc(-c2ccc(Cl)c(Cl)c2)c(-c2ccccc2)o1,0.62 µM
17,O=C(O)CCc1nc(-c2cccc(Cl)c2)c(-c2ccccc2)o1,1.9 µM
18,O=C(O)CCCc1nc(-c2ccccc2)c(-c2cc(Cl)cc(Cl)c2)o1,0.48 µM
19,Cc1cccc(-c2oc(CCC(=O)O)nc2-c2ccccc2)c1,0.5 µM
20,COc1cccc(-c2oc(CCC(=O)O)nc2-c2ccccc2)c1,1.4 µM
21,COc1ccc(-n2nc(CCC(=O)O)cc2-c2cc(Cl)cc(Cl)c2)cc1,1.6 µM

# Target: T2, Retinoic acid receptor RXR-beta (Homo sapiens, UniProt P28702)
# T2 sequence (P28702 whole entry): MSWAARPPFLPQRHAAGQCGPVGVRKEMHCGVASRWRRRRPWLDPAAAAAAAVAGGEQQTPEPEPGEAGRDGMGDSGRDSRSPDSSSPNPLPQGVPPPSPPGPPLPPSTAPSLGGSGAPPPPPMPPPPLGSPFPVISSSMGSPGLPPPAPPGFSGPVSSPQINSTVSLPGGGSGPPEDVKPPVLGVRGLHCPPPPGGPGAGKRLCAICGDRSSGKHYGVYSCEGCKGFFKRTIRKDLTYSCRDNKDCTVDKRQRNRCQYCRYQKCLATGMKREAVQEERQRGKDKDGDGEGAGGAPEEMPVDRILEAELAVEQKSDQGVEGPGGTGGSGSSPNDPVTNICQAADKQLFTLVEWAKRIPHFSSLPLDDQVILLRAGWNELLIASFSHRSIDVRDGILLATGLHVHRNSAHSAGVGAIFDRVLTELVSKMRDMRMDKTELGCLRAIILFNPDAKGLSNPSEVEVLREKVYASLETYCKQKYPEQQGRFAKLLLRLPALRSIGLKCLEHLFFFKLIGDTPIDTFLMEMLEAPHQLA
# Assay: Agonist activity at human RXRbeta transfected in human HEK293T cells co-expressing pFR/pRL-Luc incubated for 14 to 16 hrs by hybrid reporter gene assay
# Format: cell-based
# Settings: not given
row,SMILES,EC50
1,O=C(O)CCCc1cc(-c2cc(Cl)cc(Cl)c2)n(-c2ccc(Cl)cc2)n1,1.1 µM
2,Cc1ccccc1-c1nc(CCC(=O)O)oc1-c1ccccc1,39 µM
3,Cn1ccc(-n2nc(CCC(=O)O)cc2-c2cc(Cl)cc(Cl)c2)n1,> 30 µM
4,Cc1cc(C)cc(-c2oc(CCC(=O)O)nc2-c2ccccc2)c1,0.9 µM
5,O=C(O)CCCc1nc(-c2ccccc2)c(-c2ccccc2)o1,13.5 µM
6,O=C(O)CCc1nc(-c2ccccc2)c(-c2cccc(C(F)(F)F)c2)o1,0.08 µM
7,O=C(O)c1nc(-c2ccccc2)c(-c2ccccc2)o1,> 50 µM
8,O=C(O)CCc1cc(-c2cc(Cl)cc(Cl)c2)n(-c2ccc(F)cc2)n1,0.47 µM
9,O=C(O)CCc1nc(-c2ccccc2)c(-c2ccccc2Cl)o1,19.1 µM
10,O=C(O)CCc1nc(-c2ccccc2)c(-c2cc(Cl)ccc2Cl)o1,1.4 µM
11,Cc1ccc(-c2oc(CCC(=O)O)nc2-c2ccccc2)cc1,1.6 µM
12,N#Cc1ccc(-n2nc(CCC(=O)O)cc2-c2cc(Cl)cc(Cl)c2)cc1,2 µM
13,O=C(O)CCc1nc(-c2ccccc2)c(-c2cc(Cl)cc(Cl)c2)o1,0.05 µM
14,O=C(O)CCc1cc(-c2cc(Cl)cc(Cl)c2)n(-c2cccc(Cl)c2)n1,2 µM
15,O=C(O)CCc1nc(-c2ccc(Cl)c(Cl)c2)c(-c2ccccc2)o1,1.3 µM
16,O=C(O)CCc1nc(-c2cccc(Cl)c2)c(-c2ccccc2)o1,2.9 µM
17,O=C(O)CCCc1nc(-c2ccccc2)c(-c2cc(Cl)cc(Cl)c2)o1,0.5 µM
18,Cc1cccc(-c2oc(CCC(=O)O)nc2-c2ccccc2)c1,0.9 µM
19,COc1cccc(-c2oc(CCC(=O)O)nc2-c2ccccc2)c1,1.8 µM
20,COc1ccc(-n2nc(CCC(=O)O)cc2-c2cc(Cl)cc(Cl)c2)cc1,1.4 µM

# Target: T3, Retinoic acid receptor RXR-gamma (Homo sapiens, UniProt P48443)
# T3 sequence (P48443 whole entry): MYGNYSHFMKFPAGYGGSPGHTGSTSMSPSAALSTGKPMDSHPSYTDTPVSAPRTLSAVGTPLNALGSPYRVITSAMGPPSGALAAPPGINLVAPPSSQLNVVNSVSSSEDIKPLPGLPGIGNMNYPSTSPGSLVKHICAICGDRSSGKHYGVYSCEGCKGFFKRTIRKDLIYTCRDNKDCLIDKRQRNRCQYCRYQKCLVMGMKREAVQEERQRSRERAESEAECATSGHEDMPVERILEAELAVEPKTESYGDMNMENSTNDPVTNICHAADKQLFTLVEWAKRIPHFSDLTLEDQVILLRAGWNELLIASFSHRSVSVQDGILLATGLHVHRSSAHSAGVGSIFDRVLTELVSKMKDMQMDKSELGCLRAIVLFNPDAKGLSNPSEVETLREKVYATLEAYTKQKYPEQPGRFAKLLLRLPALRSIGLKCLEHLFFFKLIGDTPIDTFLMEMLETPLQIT
# Assay: Agonist activity at human RXRgamma transfected in human HEK293T cells co-expressing pFR/pRL-Luc incubated for 14 to 16 hrs by hybrid reporter gene assay
# Format: cell-based
# Settings: not given
row,SMILES,EC50
1,O=C(O)CCCc1cc(-c2cc(Cl)cc(Cl)c2)n(-c2ccc(Cl)cc2)n1,3 µM
2,Cc1ccccc1-c1nc(CCC(=O)O)oc1-c1ccccc1,25 µM
3,Cn1ccc(-n2nc(CCC(=O)O)cc2-c2cc(Cl)cc(Cl)c2)n1,> 30 µM
4,O=C(O)CCCc1nc(-c2ccccc2)c(-c2ccccc2)o1,43 µM
5,O=C(O)CCc1nc(-c2ccccc2)c(-c2cccc(C(F)(F)F)c2)o1,0.3 µM
6,O=C(O)c1nc(-c2ccccc2)c(-c2ccccc2)o1,> 50 µM
7,O=C(O)CCc1cc(-c2cc(Cl)cc(Cl)c2)n(-c2ccc(F)cc2)n1,1.64 µM
8,O=C(O)CCc1nc(-c2ccccc2)c(-c2cc(Cl)ccc2Cl)o1,> 20 µM
9,Cc1ccccc1-c1oc(CCC(=O)O)nc1-c1ccccc1,> 30 µM
10,Cc1ccc(-c2oc(CCC(=O)O)nc2-c2ccccc2)cc1,> 10 µM
11,N#Cc1ccc(-n2nc(CCC(=O)O)cc2-c2cc(Cl)cc(Cl)c2)cc1,6 µM
12,O=C(O)CCc1nc(-c2ccccc2)c(-c2cc(Cl)cc(Cl)c2)o1,0.2 µM
13,O=C(O)CCc1cc(-c2cc(Cl)cc(Cl)c2)n(-c2cccc(Cl)c2)n1,3.5 µM
14,O=C(O)CCc1nc(-c2ccc(Cl)c(Cl)c2)c(-c2ccccc2)o1,4.5 µM
15,O=C(O)CCc1nc(-c2cccc(Cl)c2)c(-c2ccccc2)o1,6.7 µM
16,O=C(O)CCCc1nc(-c2ccccc2)c(-c2cc(Cl)cc(Cl)c2)o1,1.3 µM
17,Cc1cccc(-c2oc(CCC(=O)O)nc2-c2ccccc2)c1,3.5 µM
18,COc1cccc(-c2oc(CCC(=O)O)nc2-c2ccccc2)c1,> 10 µM
19,COc1ccc(-n2nc(CCC(=O)O)cc2-c2cc(Cl)cc(Cl)c2)cc1,4 µM

# System: not listed separately
# Assay: Metabolic stability in Sprague-Dawley rat liver microsomes assessed as compound degradation at 10 uM incubated for 60 min by HPLC analysis
# Format: ADME
# Settings: 1 h
# Summary of the method: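 Compound at 10 μM final in 0.1 M phosphate, pH 7.4, was preincubated 5 min at 37 °C with an NADPH-regenerating system. Sprague-Dawley rat liver microsomes were then added. Reactions were stopped with ice-cold methanol at 0, 15, 30 and 60 min and remaining compound quantified by HPLC against an external calibration. Controls: no NADPH, heat-inactivated microsomes. Three independent experiments.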
row,SMILES,Stabilty
1,O=C(O)CCc1nc(-c2ccccc2)c(-c2cc(Cl)cc(Cl)c2)o1,Stable

# Target: T4, Retinoic acid receptor RXR-gamma (Homo sapiens) (UniProt P48443)
# T4 sequence (whole entry): T3 sequence (P48443 whole entry)
# Assay: Agonist activity at human RXRgamma transfected in human HEK293T cells co-expressing pFR/pRL-Luc at 50 uM incubated for 14 to 16 hrs by hybrid reporter gene assay
# Format: cell-based
# Settings: time 14-16 hrs
# Summary of the method: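 Gal4 hybrid reporter assay in HEK293T cells, seeded 24 h before transfection (Lipofectamine LTX, Opti-MEM) with pFR-Luc, pRL-SV40 and pFA-CMV plasmid carrying the hinge region and LBD of the human receptor. After 5 h, compound added in 0.1% DMSO, with 0.1% DMSO alone as untreated control. Dual-Glo luciferase read after 14−16 h; firefly/renilla normalized; duplicates, ≥2 independent experiments.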
row,SMILES,Activity
1,O=C(O)CCc1nc(-c2ccccc2)c(-c2ccccc2Cl)o1,inactive
